Experimental data published in paper PMC7427514 (Chem, 2020).

Tests used:
GABAA receptors = assay: Voltage-clamp recordings of GABA-evoked currents in neuronal cultures; assay type: cell-based; conditions: 10 μM bath application; 12–20 DIV hippocampal mouse neurons
Outline: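 Cultured hippocampal mouse neurons at DIV12–20 were voltage-clamped at 22–24°C in extracellular solution. GABA-evoked currents (average of five sweeps) were recorded before and after bath application of test compound (10 μM). Cells with access resistance >25 MΩ or with >20% variation in GABA-current peak were excluded. Signals were sampled at 20 kHz and low-pass filtered at 10 kHz.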

[1] = system: 3DIV hippocampal mouse neurons; assay: Ca2+ influx assay upon GABA application in immature; assay type: cell-based; conditions: for Ca2+ influx upon GABA application: 10, 100 μM, GABA 100 μM, compared with DMSO-treated controls; for cell viability (fluorescence level upon KCl application): KCl 90 mM, 3DIV neurons
[2] = system: WT and Ts65Dn hippocampal neurons; assay: MQAE Cl− imaging in neuronal cultures; assay type: cell-based, mouse; conditions: 10 μM
Outline: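 Hippocampal neurons from P2 WT and Ts65Dn pups were cultured on poly-L-lysine coverslips in Neurobasal-A/B-27. At 15 DIV they were loaded with 5 mM MQAE plus test compound (10 μM) or DMSO for 30 min at 37°C. Coverslips were then perfused with extracellular solution (pH 7.4) containing compound for 5 min at 25°C and imaged by confocal microscopy.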

[3] = system: valproic acid (VPA) mouse model of ASD; assay: Marble burying test in VPA mice; assay type: in vivo; conditions: 0.2 mg kg−1 IP daily, chronic
Outline: (§1)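 Male VPA-model mice (prenatal VPA 600 mg/kg i.p. at gestational day 12.5) and controls, 6–8 weeks old, were randomized to vehicle (2% DMSO in saline) or test compound 0.2 mg/kg i.p. daily for 21–28 days. Tests started after 1 week of treatment, 1 h post-injection, and were video-scored manually by a blind operator.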

VPA mice and controls = assay: Diuresis analysis in VPA mice and controls; assay type: in vivo, mouse; conditions: 0.2 mg kg−1 IP; young adult control and VPA mice; relative to vehicle
Outline: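 VPA-model offspring were from C57BL/6J dams given 600 mg/kg VPA i.p. in PBS at gestational day 12.5; controls were included. Mice of both sexes received one i.p. dose of vehicle or test compound at 0.2 mg/kg, from a 1 mg/mL DMSO stock diluted in PBS to 0.02 mg/mL and injected at 10 μL/g. Urine volume was collected for 120 min.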

[4] = system: Ts65Dn mice and WT littermates; assay: Diuresis analysis in Ts65Dn mice and WT littermates; assay type: in vivo, mouse; conditions: 0.2 mg kg−1 IP; adult WT and Ts65Dn mice; relative to vehicle
Outline: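 Adult (P60–120) Ts65Dn mice and WT littermates of both sexes received one i.p. dose of vehicle or test compound at 0.2 mg/kg. The dose was given from a 1 mg/mL DMSO stock diluted in PBS to 0.02 mg/mL and injected at 10 μL/g. Urine volume was collected for 2 h, after which mice were returned to home cages.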

[5] = system: valproic acid (VPA) mouse model of ASD; assay: Grooming test in VPA mice; assay type: in vivo; conditions: 0.2 mg kg−1 IP daily, chronic
Outline: as §1

[6] = system: valproic acid (VPA) mouse model of ASD; assay: Male-female interaction test in VPA mice; assay type: in vivo; conditions: 0.2 mg kg−1 IP daily, chronic
Outline: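 Male VPA-model mice (6–8 weeks) and controls were dosed i.p. daily with vehicle or test compound at 0.2 mg/kg, with testing 1 h post-injection after at least 1 week of treatment. Each male was placed alone in a cage and habituated for 5 min. An unfamiliar C57BL/6J female was then introduced, and behavior was recorded for 5 min and scored blind.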

NKCC2 = target: T1, NKCC2 (Homo sapiens, UniProt Q13621); assay: Cl− influx assay in NKCC2-transfected HEK293 cells; assay type: cell-based; conditions: HEK293, read-out: NKCC2 inhibition
T1 sequence (Q13621 1-1099): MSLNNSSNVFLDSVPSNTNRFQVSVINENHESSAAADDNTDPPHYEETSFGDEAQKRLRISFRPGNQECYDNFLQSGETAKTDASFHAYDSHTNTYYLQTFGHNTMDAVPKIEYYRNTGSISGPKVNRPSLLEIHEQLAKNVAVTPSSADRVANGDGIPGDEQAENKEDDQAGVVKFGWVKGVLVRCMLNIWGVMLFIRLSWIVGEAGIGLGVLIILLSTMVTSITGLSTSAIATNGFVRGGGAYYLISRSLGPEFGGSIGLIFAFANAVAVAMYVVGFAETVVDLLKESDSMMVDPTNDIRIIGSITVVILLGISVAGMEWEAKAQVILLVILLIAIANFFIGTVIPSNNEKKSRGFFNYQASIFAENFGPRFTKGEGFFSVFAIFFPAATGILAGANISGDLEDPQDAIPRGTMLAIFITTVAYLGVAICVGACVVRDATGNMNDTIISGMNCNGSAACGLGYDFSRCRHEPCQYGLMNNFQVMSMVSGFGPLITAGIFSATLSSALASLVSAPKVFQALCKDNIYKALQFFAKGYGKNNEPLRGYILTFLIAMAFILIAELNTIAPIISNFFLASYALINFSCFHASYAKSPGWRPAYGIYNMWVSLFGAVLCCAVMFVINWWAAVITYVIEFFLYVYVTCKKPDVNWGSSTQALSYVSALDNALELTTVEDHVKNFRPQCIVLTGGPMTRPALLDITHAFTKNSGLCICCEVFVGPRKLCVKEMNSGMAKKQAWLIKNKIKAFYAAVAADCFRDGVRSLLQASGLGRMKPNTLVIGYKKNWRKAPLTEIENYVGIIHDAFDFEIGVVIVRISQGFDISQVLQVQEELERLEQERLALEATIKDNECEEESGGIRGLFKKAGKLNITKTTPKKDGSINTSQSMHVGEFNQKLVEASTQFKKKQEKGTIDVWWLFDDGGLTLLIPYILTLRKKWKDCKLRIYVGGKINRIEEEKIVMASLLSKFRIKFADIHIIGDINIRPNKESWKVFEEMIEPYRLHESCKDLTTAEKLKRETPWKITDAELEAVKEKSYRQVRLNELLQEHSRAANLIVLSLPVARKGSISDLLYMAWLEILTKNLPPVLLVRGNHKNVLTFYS
Outline: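 HEK293 cells were co-transfected by lipofection with NKCC2 (in PRK5) or empty vector plus membrane-tagged Cl−-sensitive YFP, replated after 4 h, and assayed at 48 h. Test compound (10 or 100 μM) was applied for 30 min in Cl−-free hypotonic HEPES buffer, pH 7.4. Fluorescence (ex 485/em 535 nm) was read for 20 s baseline and 60 s after NaCl (74 mM final). Fluorescence decrease is expressed as % of DMSO control; four independent experiments, mean ± SEM.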

KCC2 = target: T2, KCC2 (Homo sapiens, UniProt Q9H2X9); assay: Tl influx assay in KCC2-transfected HEK293 cells; assay type: cell-based; conditions: 10 μM, versus control DMSO, mean ± SEM
T2 sequence (Q9H2X9 1-1139): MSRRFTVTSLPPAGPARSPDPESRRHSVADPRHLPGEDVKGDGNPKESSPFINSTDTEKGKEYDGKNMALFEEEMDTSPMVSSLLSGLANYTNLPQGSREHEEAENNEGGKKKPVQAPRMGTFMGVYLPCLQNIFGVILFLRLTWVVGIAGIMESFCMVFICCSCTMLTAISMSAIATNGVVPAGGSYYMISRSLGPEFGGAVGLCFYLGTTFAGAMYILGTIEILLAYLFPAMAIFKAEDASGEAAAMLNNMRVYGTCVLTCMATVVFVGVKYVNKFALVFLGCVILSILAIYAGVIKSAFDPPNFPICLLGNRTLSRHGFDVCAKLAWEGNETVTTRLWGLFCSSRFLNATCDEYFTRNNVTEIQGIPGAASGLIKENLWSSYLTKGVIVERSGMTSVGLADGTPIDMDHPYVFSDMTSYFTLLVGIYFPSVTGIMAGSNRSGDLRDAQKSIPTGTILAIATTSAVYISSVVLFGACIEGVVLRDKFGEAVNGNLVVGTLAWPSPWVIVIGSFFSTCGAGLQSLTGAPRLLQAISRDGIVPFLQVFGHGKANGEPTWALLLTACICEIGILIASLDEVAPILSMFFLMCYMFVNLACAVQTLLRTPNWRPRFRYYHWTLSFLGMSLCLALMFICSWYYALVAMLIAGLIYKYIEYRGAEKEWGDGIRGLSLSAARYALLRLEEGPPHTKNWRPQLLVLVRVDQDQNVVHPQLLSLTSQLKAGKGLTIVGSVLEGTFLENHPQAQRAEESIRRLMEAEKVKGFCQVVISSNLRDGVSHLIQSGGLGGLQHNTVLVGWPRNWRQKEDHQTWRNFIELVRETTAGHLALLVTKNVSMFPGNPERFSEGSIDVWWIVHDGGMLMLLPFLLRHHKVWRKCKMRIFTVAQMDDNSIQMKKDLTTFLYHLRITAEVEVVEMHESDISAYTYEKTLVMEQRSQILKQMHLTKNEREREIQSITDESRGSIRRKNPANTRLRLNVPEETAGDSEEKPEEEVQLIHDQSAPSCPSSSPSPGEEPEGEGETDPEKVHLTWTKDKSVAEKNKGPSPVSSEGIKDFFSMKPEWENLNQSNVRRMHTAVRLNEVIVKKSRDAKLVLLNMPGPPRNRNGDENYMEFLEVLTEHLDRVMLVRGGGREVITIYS
Outline: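 KCC2 (in PRK5)- or mock-transfected HEK293 cells were loaded for 1 h with Tl-sensitive dye (1:1,000) and probenecid (1:100) in Cl−-free hypotonic solution, washed, then treated with test compound with 100 μM ouabain. Fluorescence (ex 485/em 535 nm) was read for 20 s baseline, 20 s after TlSO4 (2 mM final), then 60 s after NaCl (74 mM final). Mock ΔF/F0 (last 10 s) was subtracted; fluorescence increase is expressed as % of DMSO control.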

Row | inhibitory activity on GABAA receptors (GABA-evoked currents) (GABAA receptors) | diuretic effect (urine volume for 2 h) (VPA mice and controls) | diuretic effect (urine volume for 2 h) [4] | inhibition at 10 µM (NKCC2) | KCC2 inhibition (KCC2) | Compound | Ca2+ influx upon GABA application [1] | cell viability (fluorescence level upon KCl application) [1] | [Cl−]i in wild-type (WT) neurons ([2]; 15 DIV WT neurons) | [Cl−]i in Ts65Dn neurons ([2]; mature (15 DIV) Ts65Dn neurons) | repetitive behaviors in the marble burying test [3] | repetitive behaviors in the grooming task [5] | sociability during male-female interaction [6] | level of alleged NKCC1 inhibition in the Ca2+ influx assay compared with the Cl− influx assay ([1]; 10 and 100 μM)
1 | variable inhibitory activity | – | – | – | – | NS(=O)(=O)c1cc(C(=O)O)c(NCc2ccco2)cc1Cl [furosemide] | significantly reduced | without affecting the cell viability | – | – | – | – | – | –
2 | this was not the case | significantly increased the urine volume | significantly increased the urine volume | 82.7 ± 20.4% | – | CCCCNc1cc(C(=O)O)cc(S(N)(=O)=O)c1Oc1ccccc1 [bumetanide] | significantly reduced | without affecting the cell viability | without significantly affecting | restored aberrant [Cl^−]i to physiological levels | significantly reduced repetitive behaviors | non-significant trend toward WT levels | rescued poor sociability | corresponded to the levels obtained for the Cl^− influx assay
3 | – | – | – | – | 37.6 ± 6.7% | CCCC[C@]1(C2CCCC2)Cc2cc(OCC(=O)O)c(Cl)c(Cl)c2C1=O [DIOA, R-(+)-[(2-n-Butyl-6,7-dichloro-2-cyclopentyl-2,3-dihydro-1-oxo-1H-inden-5-yl)oxy]acetic acid] | – | – | – | – | – | – | – | –
